“Also recorded” adds a separate entry of the source.
Experiments:
MMTV-Neu tumors [1] = assay: Short-term tumor volume response, MMTV-Neu GEMM; assay type: in vivo, mice (FVB/n); details: MMTV-Neu model; for Tumor response (change in tumor volume), in words: 21-day treatment
In short: (§1)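 FVB/n transgenic mice bred in-house, enrolled at spontaneous mammary tumor onset (~0.5 cm), randomized to treatment or untreated control groups. Injectable agents given i.p. once weekly, three doses over 21 days; oral agents milled into chow, given continuously; combinations at single-agent doses. Caliper and/or ultrasound measurements; volume = (width)² × length/2; response = percent volume change at day 21.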

C3(1)-T-antigen tumors = assay: Short-term tumor volume response, C3; assay type: in vivo, mice (FVB/n); details: C3(1)-T-antigen model; for Tumor response (change in tumor volume), in words: 21-day treatment
In short: as §1

T11/TP53−/− tumors = assay: Short-term tumor volume response, T11/TP53-/- OST; assay type: in vivo, mice (BALB/c); details: T11/TP53−/− model, 14-day treatment
MMTV-Neu tumors [2] = assay: Overall survival of tumor-bearing mice, MMTV-Neu; assay type: in vivo, mice (FVB/n); details: MMTV-Neu model, single agent
[3] = Paclitaxel pharmacokinetics in plasma and tumor; assay type: in vivo, transgenic FVB/n mice bearing the MMTV-Neu transgene

Row | Structure (SMILES) | Tumor response (change in tumor volume), in words (MMTV-Neu tumors [1]) | Tumor response (change in tumor volume), in words (C3(1)-T-antigen tumors) | Tumor response (change in tumor volume), in words (T11/TP53−/− tumors) | Subset of treated mice showing potent activity (C3(1)-T-antigen tumors) [%] | Extension of lifespan, in words (MMTV-Neu tumors [2]) | Tumor regression (MMTV-Neu tumors [1]; all tumors) [%] | Median survival (MMTV-Neu tumors [2]; untreated median 29 days) [days] | AUC(0-inf) ([3]; FVB/n (MMTV-Neu transgenic), mouse, plasma, ip, 10 mg/kg) [ng·h/mL] | AUC0-∞ in tumor ([3]; single IP dose 10 mg/kg, MMTV-Neu mice, tumor) [µg·h/g]
1 | N.N.O=C([O-])C1(C(=O)[O-])CCC1.[Pt+2] [carboplatin, Carboplatin] | modest but significant responses | modest but significant responses | modest but significant responses | – | – | – | – | – | –
2 | C#Cc1cccc(Nc2ncnc3cc(OCCOC)c(OCCOC)cc23)c1 [erlotinib] | highly effective | – | – | ~40 | to some extent | – | – | – | –
3 | CS(=O)(=O)CCNCc1ccc(-c2ccc3ncnc(Nc4ccc(OCc5cccc(F)c5)c(Cl)c4)c3c2)o1 [lapatinib] | exceptional efficacy; also recorded: highly effective; also recorded: complete tumor regression | ineffective | neither erlotinib nor lapatinib were effective | – | greatly extended lifespan | ~100 | 154 | – | –
4 | CC(=O)O[C@H]1C(=O)[C@@]2(C)[C@H]([C@H](OC(=O)c3ccccc3)[C@]3(O)C[C@H](OC(=O)[C@H](O)[C@@H](NC(=O)c4ccccc4)c4ccccc4)C(C)=C1C3(C)C)[C@]1(OC(C)=O)CO[C@@H]1C[C@@H]2O [paclitaxel] | no response | no response | no response | – | – | – | – | 6300 | 42.4

— article PMC3778918 (Clinical cancer research : an official journal of the …, 2013)
